Source: article PMC8883152 (Translational Vision Science & Technology, 2022)

Experiments:
Format in all cases: in vivo, C57BL/6 mice
[1] = system: Dex-induced OHT mouse model; test: Electroretinography; conditions: day 21, compared with vehicle-treated group
Summary of the method: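 Male C57BL/6 mice (11 weeks) received 0.1% dexamethasone eye drops (20 µL/eye) in both eyes three times daily for 2 weeks, continued through dosing. Test compound (0.04% BID), latanoprost (0.005% QD) or both were then given topically for 21 days, doses 5 min apart. ERG was run on both eyes of dark-adapted anaesthetised mice on days 0 and 21. A single white 0.3 log cd·s/m2 flash was used, and b-wave amplitude was measured.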

RGCs = test: Hematoxylin and eosin staining of retinal sections; conditions: after 21 days treatment, H&E retinal cross-sections
Summary of the method: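 In dexamethasone-induced hypertensive C57BL/6 mice treated topically for 21 days, eyes were enucleated after euthanasia and fixed in 10% formalin for 24 h. They were paraffin-embedded and sectioned. Retinal sections were stained with hematoxylin (0.1% plus 10% ammonium) for 3–5 min, then 1% eosin Y for 1 min. Slides were dehydrated through ethanol and xylene and scanned to assess RGCs.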

[2] = system: fibronectin and α-SMA expression in the TM; conditions: after 21 days treatment
Summary of the method: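 Eye sections from dexamethasone-induced hypertensive C57BL/6 mice (21 days of topical dosing) were used. Sections were incubated overnight at room temperature with fibronectin and α-SMA antibodies (1:200) and washed in 0.1 M PBST. Fluorescent secondary antibodies (1:500) were applied for 1 h. Sections were DAPI-counterstained and imaged by fluorescence microscopy focused on the trabecular meshwork.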

[3] = system: Dex-induced OHT mouse model; test: IOP in dexamethasone-induced ocular hypertension mouse model; conditions: HL3501 0.04% BID, latanoprost 0.005% QD, or both
Summary of the method: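 IOP was read with a rebound tonometer on days 0, 1, 3, 5, 7, 10, 14, 17 and 21 in male C57BL/6 mice. Ocular hypertension was pre-induced by 0.1% dexamethasone (20 µL/eye, three times daily, 2 weeks; maintained throughout). Drops were test compound 0.04% BID, latanoprost 0.005% QD, or both 5 min apart, for 21 days. Groups had 8–10 mice. Basal IOP was taken before dexamethasone.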

[4] = system: MMP-2/TIMP-2 and MMP-9/TIMP-1 ratios; conditions: retinal extracts, normalized to α-tubulin
Summary of the method: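 Three mice per group were used (dexamethasone-induced hypertension, 21 days of topical dosing). Retinas were homogenised in RIPA buffer (pH 8.0) and centrifuged at 14,000g for 30 min at 4°C. Protein (10 µg/lane) was run on 10% SDS-PAGE and blotted. Membranes were probed overnight at room temperature for MMP-2, MMP-9, TIMP-1 and TIMP-2. Bands were detected by ECL densitometry and normalised to α-tubulin, and MMP-2/TIMP-2 and MMP-9/TIMP-1 ratios were calculated.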

## CC(C)OC(=O)CCC/C=C\C[C@@H]1[C@@H](CC[C@@H](O)CCc2ccccc2)[C@H](O)C[C@@H]1O [Latanoprost, latanoprost]
[1]
  b-wave values on day 21 (in words): did not decrease as much
RGCs
  RGC loss (in words): less affected by RGC loss
[2]
  Fibronectin and α-SMA expression in the TM compared with vehicle (in words): suppressed
[3]
  IOP effect over 3 weeks in Dex-induced OHT mouse model (in words): consistent IOP-lowering effect
[4]
  MMP-2/TIMP-2 ratio (in words): increased
  MMP-9/TIMP-1 ratio (in words): increased
